Assay outcomes as filed in PubChem.
Shown is part of a subset that was picked to be rich in hits.
TRPML3 agonist: activates the human TRPML3 channel | Q8TDD5 | HEK293 TRPML3-YFP, Fluo-8 calcium fluorescence; 100% = the carbachol control signal | activation, % at 3 µM | 220,000 compounds, 0.29% hits;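 active = activation above its plate's cutoff, the mean activation of the plate's test wells plus 3 SD, cut at about 12% in these data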
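Material: TRPML3-YFP stable HEK293 cells | Dosing: One concentration, 3 µM nominal, 0.3% DMSO | Timing: 125 s total fluorescence read per well | Technique: Fluo-8 calcium dye fluorescence, ex 470-495, em 515-575 nm | Measure: Percent activation from peak-to-basal fluorescence ratio, scaled between DMSO and carbachol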
ROMK primary: modulates human ROMK potassium channel activity | 130,000 compounds, 2% hits | P48048 | B-score at 10 µM | AID 1918 | Tet-inducible ROMK, thallium flux fluorescence; actives lie on both sides;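 active = signal ratio slope over the read window, or its plate-corrected B-score, at least 3 SD from the plate mean, either direction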;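 note: B-score of the F/F0 ratio slope over 7 to 12 s after thallium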
ABCB1 block: blocks JC-1 efflux by human ABCB1 transporter. P08183. CCRF-Adr cells, flow cytometry. 190,000 compounds, 0.067% hits. inhibition, % at 6.6 µM; in the data active = inhibition above about 40%;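 note: higher value means more JC-1 retained so stronger ABCB1 efflux block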
Target sequence (P08183 whole entry, looked up): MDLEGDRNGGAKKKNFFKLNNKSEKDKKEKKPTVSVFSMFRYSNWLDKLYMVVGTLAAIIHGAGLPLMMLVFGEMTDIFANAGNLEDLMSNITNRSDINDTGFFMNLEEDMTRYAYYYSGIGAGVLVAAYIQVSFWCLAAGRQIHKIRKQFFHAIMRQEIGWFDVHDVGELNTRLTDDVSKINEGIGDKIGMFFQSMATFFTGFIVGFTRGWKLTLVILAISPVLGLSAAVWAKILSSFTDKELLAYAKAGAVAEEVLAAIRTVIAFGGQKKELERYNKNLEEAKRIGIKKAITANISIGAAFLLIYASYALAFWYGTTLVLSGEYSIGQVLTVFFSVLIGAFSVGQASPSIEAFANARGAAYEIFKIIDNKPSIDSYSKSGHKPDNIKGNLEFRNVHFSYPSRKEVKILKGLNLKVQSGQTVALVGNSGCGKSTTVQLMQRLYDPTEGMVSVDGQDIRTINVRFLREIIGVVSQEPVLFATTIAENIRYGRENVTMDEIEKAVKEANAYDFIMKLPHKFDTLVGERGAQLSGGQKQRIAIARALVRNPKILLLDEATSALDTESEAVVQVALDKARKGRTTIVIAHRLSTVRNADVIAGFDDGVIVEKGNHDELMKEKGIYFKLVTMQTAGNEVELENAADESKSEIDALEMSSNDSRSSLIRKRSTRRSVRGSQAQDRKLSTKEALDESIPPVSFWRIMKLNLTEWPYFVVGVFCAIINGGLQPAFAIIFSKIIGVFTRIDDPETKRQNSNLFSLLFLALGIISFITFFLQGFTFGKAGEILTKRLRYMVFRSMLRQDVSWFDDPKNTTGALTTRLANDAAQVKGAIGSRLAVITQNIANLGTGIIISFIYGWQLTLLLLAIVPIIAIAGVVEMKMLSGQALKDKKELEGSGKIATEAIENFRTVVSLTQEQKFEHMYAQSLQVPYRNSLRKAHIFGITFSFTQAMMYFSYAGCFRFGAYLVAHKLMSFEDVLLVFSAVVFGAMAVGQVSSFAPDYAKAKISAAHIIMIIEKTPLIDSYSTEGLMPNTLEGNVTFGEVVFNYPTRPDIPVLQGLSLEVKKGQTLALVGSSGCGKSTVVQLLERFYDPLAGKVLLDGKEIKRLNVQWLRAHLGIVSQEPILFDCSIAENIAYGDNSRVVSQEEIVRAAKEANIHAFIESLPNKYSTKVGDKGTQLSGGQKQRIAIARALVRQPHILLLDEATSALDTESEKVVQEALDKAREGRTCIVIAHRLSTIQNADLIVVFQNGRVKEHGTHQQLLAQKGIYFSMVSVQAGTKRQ
Calb biofilm kill: mixture kills Candida albicans biofilm cells; AID 1242; inhibition, % at 7.6 µM; 120,000 compounds, 0.02% hits; C. albicans biofilm persisters + clotrimazole, fluorescence viability; primary screen in compound mixtures of four per well;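 note: compounds exposed to preformed 24 h biofilms for 48 h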
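Test system: C. albicans CAF4-2 wild-type biofilms; buffer or medium: RPMI/MOPS medium, pH 7.0; schedule: 24 h biofilm formation, then 48 h compound exposure, 37 °C; detection: Alamar Blue fluorescence; measure: percent inhibition of biofilm viability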
ABCG2 inh: inhibitors of human ABCG2 transporter, ABCB1 counter-screen; IgMXP3 cells, JC-1 efflux, flow cytometry; 190,000 compounds, 0.1% hits; AID 1325; inhibition, % at 6.6 µM; Q9UNQ0;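 active = inhibition above 80%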
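Measure – % inhibition of efflux relative to nicardipine and DMSO · Test system – ABCG2 IgMXP3 and barcoded ABCB1 CCRF-Adr cell mix · Control set – nicardipine as high control, DMSO as low control · Compound – one concentration, 6.6 µM final · Signal – flow cytometry of retained JC-1 fluorescence · Timing – 10 min exposure at 25 °C with rotation, no wash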
TRPN1 ag: zebrafish TRPN1 (NompC) channel agonism. HEK293 zebrafish TRPN1-YFP, Fluo-8 calcium fluorescence; 100% = response to 87 µM carbachol. activation, % at 3 µM. 220,000 compounds, 0.18% hits. AID 1424;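 active = activation above its plate's cutoff, the mean activation of test wells on that plate plus 3 SD, cut at about 19% in these data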
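Material – zebrafish TRPN1-YFP in HEK293 cells · Doses – 3 µM single point · Schedule – dye 1 h 37 °C plus 30 min RT · Signal – Fluo-8 calcium fluorescence, excitation 470-495 nm, emission 515-575 nm · Read-out – % activation versus carbachol response · Control set – carbachol high, DMSO low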
ROMK hit retest: confirmation of human ROMK potassium channel modulators. normalized thallium flux (F/F0 slope) at 10 µM. ROMK thallium flux, fluorescence ratio; active compounds read low. shares compounds with ROMK primary. 3,000 compounds, 54% hits. AID 1917;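 active = Flux at 10 µM at least 3 SD below or above vehicle control mean in one or both replicates; inconclusive = no clear call, values can overlap the other calls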
Numbers stand for hits.

For Cc1cc(C)nc(N/C(=N\S(=O)(=O)Cc2ccccc2)Nc2ccc(F)c(Cl)c2)n1 the results were TRPML3 agonist inactive, ROMK primary inactive, ABCB1 block inactive, Calb biofilm kill inactive, ABCG2 inh inactive and TRPN1 ag inactive.
Screening Cc1nn(C(=O)CCCn2cc([N+](=O)[O-])cn2)c(C)c1Cl returned TRPML3 agonist inactive, ROMK primary inactive, ABCB1 block inactive, Calb biofilm kill inactive, ABCG2 inh inactive and TRPN1 ag inactive.
`Cc1cc(C)cc(OCc2ccc(C(=O)N3N=C(C(F)F)CC3(O)C(F)F)o2)c1` (centres undefined) gave TRPML3 agonist inactive, ROMK primary 3.01, ABCB1 block inactive, ABCG2 inh inactive, TRPN1 ag inactive and ROMK hit retest inactive.
COc1ccc(-c2ocnc2C(=O)NCc2nn(-c3ccccc3)nc2C)cc1 was read as TRPML3 agonist inactive, Calb biofilm kill inactive and TRPN1 ag inactive.
For CCC1=NN2C(=N)/C(=C/c3c(C)nn(-c4ccccc4)c3Cl)C(=O)N=C2S1 the results were TRPML3 agonist inactive, ROMK primary -3.1, ABCB1 block inactive, Calb biofilm kill inactive, ABCG2 inh inactive, TRPN1 ag inactive and ROMK hit retest 0.047.
Screening Cn1cccc1/C=C1\SC(=Nc2cccc(O)c2)NC1=O returned TRPML3 agonist inactive, ROMK primary -2.3, Calb biofilm kill inactive, TRPN1 ag inactive and ROMK hit retest inactive.
Screening C=CCNC(=O)/C(C#N)=C/c1ccc(OS(=O)(=O)c2ccc(C)cc2)c(OC)c1 returned TRPML3 agonist inactive, ROMK primary -4.56, ABCB1 block inactive, Calb biofilm kill inactive, ABCG2 inh inactive, TRPN1 ag inactive and ROMK hit retest 0.0418.
`CCOc1ccccc1/C=N/NC(=O)CNC(=O)c1cccs1` gave TRPML3 agonist inactive, ROMK primary -2.11, ABCB1 block inactive, Calb biofilm kill inactive, ABCG2 inh inactive, TRPN1 ag inactive and ROMK hit retest inactive.
CCCOc1ccc(-c2cc(C(=O)NCC3CCCO3)c3ccccc3n2)cc1 (centres undefined) was read as TRPML3 agonist inactive, ROMK primary -4.2, ABCB1 block inactive, Calb biofilm kill inactive, ABCG2 inh inactive, TRPN1 ag inactive and ROMK hit retest inconclusive.
Screening CCC1=NN2C(=N)/C(=C\c3ccc(SCc4ccco4)o3)C(=O)N=C2S1 returned TRPML3 agonist inactive, ABCB1 block inactive, ABCG2 inh inactive and TRPN1 ag inactive.
`Cc1ccc(NC(=O)/C=N/OCC(=O)NCc2ccccc2Cl)cc1` gave TRPML3 agonist inactive, ROMK primary inactive, Calb biofilm kill inactive and TRPN1 ag inactive.
COCCNC(=O)CSC1=N/C(=C/c2ccc(Cl)c(Cl)c2)C(=O)N1c1ccccc1F was read as TRPML3 agonist inactive, ABCB1 block inactive, Calb biofilm kill inactive, ABCG2 inh inactive, TRPN1 ag inactive and ROMK hit retest inactive.
Cc1c(/C=N/NC(=O)C(NC(=O)c2ccc3c(c2)OCO3)C(C)C)c2ccccc2n1C (centres undefined) was read as TRPML3 agonist inactive, ROMK primary 1.6, ABCB1 block inactive, Calb biofilm kill inactive, ABCG2 inh inactive, TRPN1 ag inactive and ROMK hit retest inactive.
For CCOC(=O)Cn1nc(-c2ccccc2)c2ccccc2c1=O the results were TRPML3 agonist inactive, ROMK primary 4.1, ABCB1 block inactive, ABCG2 inh inactive, TRPN1 ag inactive and ROMK hit retest inactive.
For Cc1ccccc1Nc1nc(N)nc(CN2CCN(C(=O)c3ccccc3)CC2)n1 the results were TRPML3 agonist inactive, ROMK primary inactive, ABCB1 block inactive, Calb biofilm kill inactive, ABCG2 inh inactive and TRPN1 ag inactive.
For Cc1ccc2c(c1)C(=O)CC(O)(C(F)F)O2 (centres undefined) the results were TRPML3 agonist inactive, Calb biofilm kill inactive, TRPN1 ag inactive and ROMK hit retest inactive.
